# Only some compounds are listed: those with a hit (about 9.5% of all), similar ones and a draw of the others.
# M1 antag – antagonists of rat M1 muscarinic receptor; Muscarinic acetylcholine receptor M1 (Rattus norvegicus), P08482; AID 628, 2007; CHO-M1 cells, Fluo-4 calcium, ACh EC80 antagonist mode; active compounds read low; B-score at 10 µM; 3.4% of 64,000 active;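 active = calcium fluorescence response, raw or row-and-column corrected B-score, differing from the plate sample mean either way at a set confidence level, mostly lower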
# Target sequence (P08482 whole entry, looked up): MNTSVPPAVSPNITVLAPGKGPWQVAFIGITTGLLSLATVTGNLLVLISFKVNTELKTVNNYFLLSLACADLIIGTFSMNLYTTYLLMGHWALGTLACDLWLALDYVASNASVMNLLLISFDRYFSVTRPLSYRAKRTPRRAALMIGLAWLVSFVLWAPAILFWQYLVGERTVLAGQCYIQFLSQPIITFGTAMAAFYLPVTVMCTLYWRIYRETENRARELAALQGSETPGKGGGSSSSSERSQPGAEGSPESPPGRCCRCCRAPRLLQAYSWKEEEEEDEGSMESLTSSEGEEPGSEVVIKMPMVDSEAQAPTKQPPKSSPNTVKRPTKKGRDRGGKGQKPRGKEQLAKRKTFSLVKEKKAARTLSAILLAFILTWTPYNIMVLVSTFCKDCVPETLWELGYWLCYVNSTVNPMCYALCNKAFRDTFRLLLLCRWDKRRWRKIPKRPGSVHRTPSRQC
# M1 agonist – M1 muscarinic receptor agonists, primary screen, CHO-M1 cells, Fluo-4 calcium, agonist mode; 3% of 64,000 active; B-score at 10 µM; Fluo-4 calcium fluorescence; active compounds read high;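 active = fluorescence rise, raw or as B-score row- and column-corrected plate score, outside the 99.7% band of its plate's samples, either direction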
# D1 mod – D1 CRE-luciferase signal change, two-sided – cell-based, HEK293 D1, dopamine EC30, D1 allosteric modulator project, primary screen; dopamine EC30 potentiation; actives deviate in either direction; 5.9% of 58,000 active; D(1A) dopamine receptor (Homo sapiens), P21728; B-score at 10 µM;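 active = luminescence count or its row- and column-corrected plate score outside the 99.7% band of the plate's sample wells, on either side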
# Jurkat viability – cytotoxicity toward Jurkat T cells, primary screen, cytotoxicity control, cell-based, Jurkat E6.1, 60K MLSMR library | 1.2% of 56,000 active | inhibition, % at 4 µM | Jurkat E6.1 viability, ATP luminescence, 48 h;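 active = inhibition above the mean inhibition of all tested compounds plus 3 SD, cut at about 28% in these data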
# HEK293 NFkB inh – inhibitors of PMA/ionomycin-induced NF-kB reporter, primary screen, antigen receptor NF-kB inhibitor project, cell-based, HEK-293 luciferase reporter, luminescence | HEK-293 NF-kB luciferase reporter | inhibition, % at 3 µM | 0.21% of 62,000 active | AID 465, 2006;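 active = inhibition above the mean of all tested compounds plus 3 SD, cut at about 40% in these data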;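 note: 0% = stimulated DMSO wells and 100% = 10 µM reference inhibitor 5653914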
#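 Timing: 1 h pretreatment, 16 h stimulation, 37 °C; system: HEK-293 cells with stable firefly luciferase reporter driven by four HIV NF-kB elements; doses: 3 µM once, 0.30% DMSO; measured by: luciferase luminescence; control set: DMSO and 10 µM reference inhibitor; repeats: single test; reagent: PMA plus ionomycin mix as NF-kB-activating stimulus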
# Htt clearance – clearance of mutant huntingtin inclusions, primary screen, imaging, HeLa Exon1htt(103Q)mCFP, confocal imaging; aggregate imaging; zero = plate's median compound well; inhibition, % at 1.5 µM; 0.42% of 47,000 active; AID 853, 2007;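 active = inhibition of aggregate fluorescence above about 70%, also judged a hit by eye on the cell image, limit read from the data, passing the limit was not always enough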;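 note: cells exposed to compound for three days before fixation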
# D1 mod confirm – D1 receptor positive allosteric modulators, retest, confirmation, cell-based, HEK293 D1, CRE-luciferase, duplicate | AID 642, 2007 | luminescence at 10 µM | dopamine EC30 potentiation; active compounds read high | shares compounds with D1 mod | 88% of 2,200 active;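 active = luminescence in either of two replicates above the same-plate mean plus 3 SD of the low-dose dopamine control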
# D1 no dopamine – D1 receptor agonism without dopamine, confirmation, mechanism study for D1 allosteric modulator project, cell-based, HEK293 D1, CRE-luciferase, secondary assay 1; AID 646, 2007; luminescence at 10 µM; luminescence, no dopamine; active compounds read high; shares compounds with D1 mod; 0.8% of 1,900 active; in the data active = luminescence above about 3900
# Isoprot counter – alters isoproterenol CRE-luciferase response in HEK293 cells. shares compounds with D1 mod. HEK293 D1 CRE-luciferase, isoproterenol EC30 counter-screen; active compounds read high. luminescence at 10 µM. 63% of 2,200 active. AID 647;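 active = luminescence in either replicate above plate mean of wells with a partly effective reference agonist dose plus 3 SD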;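 note: isoproterenol raises cAMP through native beta-adrenoceptor Gs so signal bypasses D1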
# * = called active by the depositor; i = inactive; · = no result given.
SMILES,M1 antag,M1 agonist,D1 mod,Jurkat viability,HEK293 NFkB inh,Htt clearance,D1 mod confirm,D1 no dopamine,Isoprot counter
O=c1c2cccc3c2c(nn1CN1CCOCC1)-c1ccccc1-3,0.389,2.29,5.3*,-4.5,-1.4,·,8092*,1824,3352*
N#Cc1c(-c2ccccc2Cl)cc(C2CC2)nc1N,-0.0328,3.61,14.8*,·,·,·,20296*,1408,4128*
C/C(Cl)=C/Cn1c(=O)c2c(nc(Br)n2Cc2ccccc2)n(C)c1=O,0.533,1.13,4.82*,4.9,9.0,15.4,11400*,1484,3484*
CCOC(=O)c1c(NC(N)=O)sc(C)c1C,1.12,0.0187,6.67*,-2.9,18.6,1.6,11700*,1768,3492*
CCC(CC)NC(=O)Cc1ccccc1OC,·,·,·,·,·,-42.1,·,·,·
CCOC(=O)c1ccc2c(c1)nc(SCc1cn3ccsc3n1)n2CC,0.984,0.401,12.9*,-1.9,8.7,-35.5,23916*,1828,8472*
COc1ccc(CCNC(=O)CN2C(=O)c3ccccc3S2(=O)=O)cc1OC,0.0949,-0.0776,4.29*,-3.0,6.3,·,7364*,1808,3356*
Nc1nc(-c2cccnc2)nc(N2CCCCC2)n1,0.00787,-0.736,1.86,-0.9,-6.0,·,·,·,·
CC(C)=CC(=O)Nc1nnc(C(C)C)s1,·,·,·,·,·,-9.0,·,·,·
CCOc1ccc(OC(=O)c2cccnc2)cc1,0.337,-0.683,·,6.4,1.5,-10.3,·,·,·
Cc1cc(O)c(-c2n[nH]c3c2C(c2cccc(O)c2)N(Cc2cccnc2)C3=O)cc1Cl (stereo unspecified),·,·,1.18,1.7,-2.6,-30.8,·,·,·
COc1ccc2c(C(F)(F)F)cc(=O)oc2c1C,0.0862,-0.253,4.78*,-12.5,5.6,-27.7,6684*,1588,3676
COc1cc(S(=O)(=O)N2CCOCC2)ccc1NC(=O)c1cc2c(s1)CCC2,0.193,0.0498,·,·,6.9,·,·,·,·
CCOc1ccccc1NC(=O)COc1cccc(-n2cnnn2)c1,0.41,0.752,3.12,9.5,20.3,53.0,·,·,·
Cc1ccc2[nH]c(=O)c(CN(Cc3ccco3)C(=O)c3cccs3)cc2c1,-1.48,0.565,-1.08,-0.8,1.4,·,·,·,·
CCOC(=O)c1c(N)nn(C(=O)CC)c1-c1ccccc1,-0.537,1.19,13*,-1.8,8.6,·,17424*,1468,4324*
CCC1(CC)C(=O)C(C)(C)C(=O)OC1c1cccs1 (stereo unspecified),-0.594,-0.0305,-0.0515,-3.8,10.5,-20.3,·,·,·
CCCc1nc2oc3c(NCc4ccccn4)ncnc3c2c2c1COC(C)(C)C2,·,·,16.2*,-1.2,17.1,·,19424*,·,5392*
CCOC(=O)NC(=O)CN1C(=O)NC(C)(c2ccccc2)C1=O (stereo unspecified),2.12*,-0.0727,4.36*,6.7,6.6,·,5048,704,2512
COC(=O)c1ccccc1NC(=O)c1ccc(NS(C)(=O)=O)cc1,-0.713,0.545,8*,3.3,11.2,14.4,9992*,1724,3504*
CCN(C(=O)c1cc2cc(OC)ccc2oc1=O)c1ccccc1,0.4,-0.562,0.254,1.4,9.5,·,·,·,·
CC(C)Oc1ccc(C(=O)N(CN2CCCC2=O)c2ccc(F)cc2)cc1,0.462,0.0241,4.45*,7.8,-2.4,38.3,7800,1532,2588
COC(=O)c1n[nH]c2ccccc12,-0.235,-0.0368,·,·,·,18.4,·,·,·
COc1ccc(Nc2nc(N)nc(SCc3nnc(C)s3)n2)cc1,-0.187,-0.347,5.67*,-1.0,-7.2,·,8828*,1624,3464*
COc1ccc(/C(O)=C2/C(=O)C(=O)N(CCCN(C)C)C2c2ccccc2)cc1Cl (stereo unspecified),-0.668,-0.947,-0.589,·,·,-1.9,·,·,·
SMILES,M1 antag,M1 agonist,D1 mod,Jurkat viability,HEK293 NFkB inh,Htt clearance,D1 mod confirm,D1 no dopamine,Isoprot counter
C=CCn1c(SCC(=O)Nc2sc(C)c(C)c2C(=O)OCC)nnc1-c1sc(N)nc1C,0.0289,-1.11,2.71*,-4.1,4.6,24.8,10116*,1640,2904
CCOP(=O)(c1ccccc1)C1(O)CCCCC1 (stereo unspecified),·,·,·,·,·,35.2,·,·,·
COc1ccc(C(=O)N2CCN(c3ccc(C)cc3C)CC2)cc1OC,0.0361,-1.34,0.305,8.8,15.4,·,·,·,·
N#Cc1c(-c2ccccc2)nc(N2CCCCCC2)[nH]c1=O,-0.837,0.047,12.5*,-1.0,1.8,5.4,26112*,1656,3736*
CCOC(=O)C1CCN(C(=O)CCCCn2c(=O)[nH]c3ccccc3c2=O)CC1,0.564,0.58,0.247,-2.7,-2.7,·,·,·,·
Nc1nonc1-c1nc2ccccc2n1CC(=O)NC1CCCC1,0.0329,-0.321,·,2.1,19.9,·,·,·,·
CCn1cnc2c1c(=O)n(CC(=O)Nc1cc(C)on1)c(=O)n2Cc1ccccc1,-0.649,-0.999,0.812,1.7,19.1,-72.3,·,·,·
CC(C)C(NC(=O)C1CCCCC1)C(=O)NC1CCN(Cc2ccccc2)CC1 (stereo unspecified),0.821,0.00284,0.458,-3.5,15.5,·,·,·,·
COc1ccccc1-c1c(C)oc2cc(OC(=O)c3ccco3)ccc2c1=O,0.178,-0.365,0.762,·,13.7,·,·,·,·
Cc1csc2nc(CNC(=O)C3CCCCC3)cn12,0.925,0.464,2.99*,-8.6,-3.8,·,7124,1524,2796
COc1ccc(C2OC34CCCCC3C(C#N)(C#N)C2(C#N)C(=N)O4)cc1 (stereo unspecified),·,·,·,·,·,9.1,·,·,·
CCCn1c2c(c(O)c(C(=O)Nc3ccccc3)c1=O)CCCC2,-0.149,0.273,0.163,2.6,1.3,·,·,·,·
CC1CCc2c(sc3ncnc(N4CCOCC4)c23)C1 (stereo unspecified),-0.431,-1.26,17.4*,·,·,·,13928*,1504,6256*
COc1ccc2nc(SCC(=O)N3CCCCCC3)c(C#N)cc2c1,0.444,-0.701,3.54*,-1.7,-5.8,36.8,10688*,1852,3060
CN(C)CCCNc1cc(Cl)c(S(=O)(=O)N2CCCCC2)cc1C(=O)O,0.524,-0.131,0.653,8.8,3.9,20.8,·,·,·
